Data as given in PMC7678623 (Angewandte Chemie (International ed. in English), 2019).

Assays:
Format in all cases: cell-based
[1] = test system: IKZF1/3; assay: Immunoblot for IKZF1/3 degradation in Jurkat cells; details: 4h, Figure 3
[2] = test system: CDK4/6; assay: Immunoblot for CDK4/6 degradation in Jurkat cells; details: WT Jurkat cells, 4h, Figure 3
In short: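 Jurkat cells, which express both CDK4 and CDK6, were treated for 4h with test compound at 1 µM. The test compounds were degraders built on each of three CDK4/6 inhibitor scaffolds. CDK4 and CDK6 protein levels were then assessed by immunoblot.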

[3] = test system: Molt4 cells; assay: Multiplexed MS-based quantitative proteomics; details: 250 nM, 5h
[4] = test system: CDK4/6, IKZF1/3, phosphorylated Rb; assay: Immunoblots in Granta-519 cells; details: 1 µM, 1d
[5] = test system: wildtype and Crbn−/− Jurkat cells; assay: Cell cycle profile by propidium iodide staining of DNA content; details: 100 nM, 24h
In short: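 Wildtype and Crbn−/− Jurkat cells were exposed to 100 nM test compound for 24h, alongside a parent CDK4/6 inhibitor and an imide CRBN ligand as comparators. Cells were stained with propidium iodide for DNA content, and cell cycle distribution was read from fluorescence histograms and then quantitated.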

SMILES	IKZF1/3 degradation (immunoblot) [1]	CDK4 and CDK6 degradation selectivity (immunoblot) [2]	proteome-wide degradation selectivity [3]	CDK4/6 and IKZF1/3 protein loss (immunoblot) [4]	CDK4 abundance change [3]	cell cycle effect (G1 arrest) ([5]; Crbn−/− Jurkat cells)	cell cycle effect (G1 arrest) ([5]; wildtype Jurkat cells)	levels of phosphorylated Rb (immunoblot) [4]
CN(C)C(=O)c1cc2cnc(Nc3ccc(N4CCN(CCCCNC(=O)CNc5cccc6c5C(=O)N(C5CCC(=O)NC5=O)C6=O)CC4)cn3)nc2n1C1CCCC1 (centres unmarked) [BSJ-01–187]	induced degradation of IKZF1/3	selectively degraded CDK4	–	–	–	–	–	–
CC(=O)c1c(C)c2cnc(Nc3ccc(N4CCN(CCOCCOCCOCCNC(=O)COc5cccc6c5C(=O)N(C5CCC(=O)NC5=O)C6=O)CC4)cn3)nc2n(C2CCCC2)c1=O (centres unmarked) [BSJ-03–123]	none of which induced IKZF1/3 degradation	selective CDK6 degrader	loss of CDK6, but not CDK4 or IKZF1/3	–	–	–	–	–
CC(=O)c1c(C)c2cnc(Nc3ccc(N4CCN(CCCCNC(=O)COc5cccc6c5C(=O)N(C5CCC(=O)NC5=O)C6=O)CC4)cn3)nc2n(C2CCCC2)c1=O (centres unmarked) [BSJ-03–204]	none of which induced IKZF1/3 degradation	dual CDK4/6 degrader	selective for CDK4/6 degradation	only resulted in degradation of CDK4/6	–	–	–	–
CN(C)C(=O)c1cc2cnc(Nc3ccc(N4CCN(CCCCNC(=O)COc5cccc6c5C(=O)N(C5CCC(=O)NC5=O)C6=O)CC4)cn3)nc2n1C1CCCC1 (centres unmarked) [BSJ-04–132]	none of which induced IKZF1/3 degradation	selective CDK4 degrader	its level was reduced to a greater extent than those of CDK6, IKZF1 and IKZF3	–	~ 1.9 fold change	–	–	–
CC(=O)c1c(C)c2cnc(Nc3ccc(N4CCN(CC(=O)NCCOCCOCCOCCNc5cccc6c5C(=O)N(C5CCC(=O)NC5=O)C6=O)CC4)cn3)nc2n(C2CCCC2)c1=O (centres unmarked) [YKL-06–102]	induced degradation of IKZF1/3	induced selective degradation of CDK6	–	–	–	–	–	–
Nc1cccc2c1CN(C1CCC(=O)NC1=O)C2=O (centres unmarked) [lenalidomide]	–	–	–	–	–	had no effect	had no effect	–
CC(=O)c1c(C)c2cnc(Nc3ccc(N4CCNCC4)cn3)nc2n(C2CCCC2)c1=O [palbociclib]	–	–	–	–	–	induced profound G1 arrest in both cell lines	induced profound G1 arrest in both cell lines	reduced levels of phosphorylated Rb
